Activity calls are given as the source filed them. The rule behind the calls is not given here.

This passage reports inhibition, Activity and IC50 results from ChEMBL document CHEMBL3102736, “Synthesis and evaluation of cytotoxic activities of new guanidines derived from carbazoles” (Bioorg Med Chem Lett, 2014).

The subject of test [1] is KB. As to the kind of experiment: Cytotoxicity against human KB cells at 10^-5 M after 72 hrs by MTS assay. It counts as functional. The essentials: (§1)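 KB and MRC5-SV2 cells grown in D-MEM with 10% fetal calf serum and antibiotics under 5% CO2. Seeded at 650–2000 cells/well and dosed 24 h later at 10^-6 or 10^-5 M from DMSO (1% final). After 72 h, MTS added for 3 h at 37 °C, then A490 read. % inhibition = (1 − OD treated/OD control) × 100.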

Test [2] has as its system KB. The test can be described thus: Cytotoxicity against human KB cells at 10^-6 M after 72 hrs by MTS assay. It counts as functional. The procedure, abridged:
as §1
For orientation: Formazan colour is commonly taken as a measure of viable cells.

Test [3] relates to DNA. The test can be described thus: Binding affinity to calf thymus DNA at 10^-4 M by fluorescence assay. It counts as nucleic-acid assay. The conditions noted are these: Bos taurus. The essentials: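 Fluorescence titration at 37 °C in 0.01 M Tris, pH 7.4. Compound working solution at 10^-4 M (diluted from a 10^-2 M DMSO stock); calf thymus DNA added at increasing levels across 25–100 µg/mL. Excitation at 290 nm, emission recorded over 330–390 nm.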

The subject of a further test is HL-60. The test can be described thus: Cytotoxicity against human HL60 cells after 72 hrs by MTS assay. It counts as functional, cell-based. The conditions noted are these: HL-60, 72 h. The procedure, abridged: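 HL60 cells cultured in supplemented RPMI (10% fetal calf serum) under 5% CO2. Seeded at 650–2000 cells/well and treated 24 h later with compound from DMSO (1% final), 0.5 nM–10 µM. After 72 h, MTS added for 3 h at 37 °C, then A490 read. IC50 taken as 50% inhibition of proliferation; separate duplicate experiments.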

The test system of test [4] is DNA. As to the kind of experiment: Binding affinity to calf thymus DNA at 10^-4 M by UV-Visible spectrophotometry. Conditions: Bos taurus. The format is nucleic-acid assay. The procedure, abridged: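 Compound working solution at 10^-4 M (diluted from DMSO stock in 0.01 M Tris) in Tris buffer (0.01 M, pH 7.4) at 37 °C. UV-Vis absorption spectra (230–500 nm) recorded without and with calf thymus DNA at a fixed 100 µg/mL.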

The test system of test [5] is HCT-116. As to the kind of experiment: Cytotoxicity against human HCT116 cells at 10^-5 M after 72 hrs by MTS assay. The format is functional, cell-based. The essentials:
(§2)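 HCT116, MCF7 and PC3 cells grown in RPMI with 10% fetal calf serum and antibiotics under 5% CO2. Seeded at 650–2000 cells/well and dosed 24 h later at 10^-6 or 10^-5 M from DMSO (1% final). After 72 h, MTS added for 3 h at 37 °C, then A490 read. % inhibition = (1 − OD treated/OD control) × 100.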

Test [6] has as its system PC-3. The test can be described thus: Cytotoxicity against human PC3 cells at 10^-5 M after 72 hrs by MTS assay. The format is functional, cell-based. The procedure, abridged: as §2
For test [7], the system named is MRC5. The test can be described thus: Cytotoxicity against human MRC5 cells at 10^-6 M after 72 hrs by MTS assay. It counts as functional, cell-based. The essentials: as §1
Test [8] relates to MRC5. The test can be described thus: Cytotoxicity against human MRC5 cells at 10^-5 M after 72 hrs by MTS assay. It counts as functional, cell-based. The essentials: as §1
For test [9], the system named is HCT-116. As to the kind of experiment: Cytotoxicity against human HCT116 cells at 10^-6 M after 72 hrs by MTS assay. It counts as functional, cell-based. The essentials:
as §2

Test [10] has as its system MCF7. As to the kind of experiment: Cytotoxicity against human MCF7 cells at 10^-5 M after 72 hrs by MTS assay. The format is functional, cell-based. The essentials:
as §2

The subject of test [11] is MCF7. As to the kind of experiment: Cytotoxicity against human MCF7 cells at 10^-6 M after 72 hrs by MTS assay. It counts as functional, cell-based. The procedure, abridged: as §2
The test system of test [12] is PC-3. The test can be described thus: Cytotoxicity against human PC3 cells at 10^-6 M after 72 hrs by MTS assay. It counts as functional, cell-based. The essentials:
as §2

One may read the inhibition as how much of the control response was suppressed. A low value points to a response near the control. `CCOC(=O)Oc1ccc2[nH]c3c(C)cc(N=C(N)N)c(C)c3c2c1` registered an inhibition at 10 µM with KB [1] of 73%. The same compound came in with an inhibition at 1 µM with KB [2] of 0%.
As usually defined, the IC50 is the concentration at which inhibition is half-maximal. Lower therefore signals greater potency. With `Cc1cc(/N=C(\N)NC(C)(C)C)c(C)c2c1[nH]c1ccc(Br)cc12`, the outcome in the test on DNA [3] was Active. For the same compound, testing at 10 µM in the test on KB [1] gave an inhibition of 100%. Also, in the test on HL-60, the IC50 turned out to be 4 µM. The compound also had an inhibition at 1 µM in the test with KB [2] of 16%.
In the case of `CCCCN/C(N)=N/c1cc(C)c2[nH]c3ccc(Br)cc3c2c1C`, the result in the test on DNA [3] was Active. At 10 µM the inhibition in the test on KB [1] was 100%. For the same compound, the midpoint of inhibition in the test on HL-60, the IC50, lay at 3.5 µM. Further, in the test with KB [2], the inhibition at 1 µM stood at 26%.
For `CCC(CC)N/C(N)=N/c1cc(C)c2[nH]c3ccc(Br)cc3c2c1C`, the outcome in the test on DNA [4], in the test on DNA [3], in the test with HCT-116 [5], in the test with PC-3 [6], with MRC5 [8] and with MCF7 [10] was Active. The compound also registered an inhibition at 10 µM in the test on KB [1] of 100%. Moreover, the result in the test on MRC5 [7], in the test on HCT-116 [9], in the test with MCF7 [11] and with PC-3 [12] was inactive. In addition, in the test with HL-60, the IC50 amounted to 3.1 µM. Further, at 1 µM the inhibition with KB [2] was 15%.
For `CCCCN/C(N)=N/c1cc(C)c2[nH]c3ccccc3c2c1C`, the result with DNA [3] was Active. Further, the inhibition at 10 µM in the test on KB [1] stood at 98%. The compound further registered an inhibition at 1 µM in the test on KB [2] of 5%.
In the same order, the values of `CCCN/C(N)=N/c1cc(C)c2[nH]c3ccccc3c2c1C` are “Active”, 91% and 18%.
